Legend:
Glutamate NMDA receptor = experiment: Concentration which causes 50% reduction in receptor binding affinity against N-methyl-D-aspartate glutamate receptor (NMDA) using [3H]CPP; type: protein-complex assay
[1] = molecular target: Metabotropic glutamate receptor 1 (Rattus norvegicus, UniProt P23385); experiment: The compound was tested for the receptor binding affinity at Metabotropic glutamate receptor 1 using established second messenger assay systems.
Procedure, shortened: (§1)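 Receptors were expressed in CHO cells: mGluR1α, mGluR2, mGluR4a and mGluR5a. Functional read-outs were PI hydrolysis (1.8 × 10^6 cells seeded 2 days before) or cyclic AMP formation (1.0 × 10^6 cells seeded 2 days before). Agonist and antagonist activity was tested at 1 mM unless stated otherwise. Ki was derived from IC50 via the Cheng–Prusoff equation.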

[2] = molecular target: Metabotropic glutamate receptor 2 (Rattus norvegicus, UniProt P31421); experiment: The compound was tested for the receptor binding affinity at Metabotropic glutamate receptor 2 using established second messenger assay systems.; procedure, shortened: as §1
[3] = molecular target: Metabotropic glutamate receptor 5 (Rattus norvegicus, UniProt P31424); experiment: The compound was tested for the receptor binding affinity at Metabotropic glutamate receptor 5 using established second messenger assay systems.; procedure, shortened: as §1
[4] = molecular target: T1, Glutamate receptor ionotropic, AMPA (Rattus norvegicus, UniProt P19490+P19491+P19492+P19493); experiment: Concentration which causes 50% reduction in receptor binding affinity against Ionotropic glutamate receptor AMPA using [3H]AMPA
[5] = molecular target: Metabotropic glutamate receptor 4 (Rattus norvegicus, UniProt P31423); experiment: The compound was tested for the receptor binding affinity at Metabotropic glutamate receptor 4 using established second messenger assay systems.; procedure, shortened: as §1
[6] = molecular target: Glutamate receptor ionotropic, kainate 1 (Rattus norvegicus, UniProt P22756); experiment: Concentration which causes 50% reduction in receptor binding affinity against Ionotropic glutamate receptor ionotropic kainate using [3H]-kainic acid
Rattus norvegicus [7] = organism: Rattus norvegicus; experiment: Electropharmacology measured as antagonist effects in the rat cortical wedge model; type: functional
[8] = molecular target: T1, Glutamate receptor ionotropic, AMPA; experiment: Concentration which causes 50% reduction in receptor binding affinity against Ionotropic glutamate receptor AMPA using [3H]AMPA; type: protein-complex assay
Rattus norvegicus [9] = organism: Rattus norvegicus; experiment: Electropharmacology measured as agonist effects in the rat cortical wedge model; type: functional

Chain of Metabotropic glutamate receptor 1 (P23385 whole entry): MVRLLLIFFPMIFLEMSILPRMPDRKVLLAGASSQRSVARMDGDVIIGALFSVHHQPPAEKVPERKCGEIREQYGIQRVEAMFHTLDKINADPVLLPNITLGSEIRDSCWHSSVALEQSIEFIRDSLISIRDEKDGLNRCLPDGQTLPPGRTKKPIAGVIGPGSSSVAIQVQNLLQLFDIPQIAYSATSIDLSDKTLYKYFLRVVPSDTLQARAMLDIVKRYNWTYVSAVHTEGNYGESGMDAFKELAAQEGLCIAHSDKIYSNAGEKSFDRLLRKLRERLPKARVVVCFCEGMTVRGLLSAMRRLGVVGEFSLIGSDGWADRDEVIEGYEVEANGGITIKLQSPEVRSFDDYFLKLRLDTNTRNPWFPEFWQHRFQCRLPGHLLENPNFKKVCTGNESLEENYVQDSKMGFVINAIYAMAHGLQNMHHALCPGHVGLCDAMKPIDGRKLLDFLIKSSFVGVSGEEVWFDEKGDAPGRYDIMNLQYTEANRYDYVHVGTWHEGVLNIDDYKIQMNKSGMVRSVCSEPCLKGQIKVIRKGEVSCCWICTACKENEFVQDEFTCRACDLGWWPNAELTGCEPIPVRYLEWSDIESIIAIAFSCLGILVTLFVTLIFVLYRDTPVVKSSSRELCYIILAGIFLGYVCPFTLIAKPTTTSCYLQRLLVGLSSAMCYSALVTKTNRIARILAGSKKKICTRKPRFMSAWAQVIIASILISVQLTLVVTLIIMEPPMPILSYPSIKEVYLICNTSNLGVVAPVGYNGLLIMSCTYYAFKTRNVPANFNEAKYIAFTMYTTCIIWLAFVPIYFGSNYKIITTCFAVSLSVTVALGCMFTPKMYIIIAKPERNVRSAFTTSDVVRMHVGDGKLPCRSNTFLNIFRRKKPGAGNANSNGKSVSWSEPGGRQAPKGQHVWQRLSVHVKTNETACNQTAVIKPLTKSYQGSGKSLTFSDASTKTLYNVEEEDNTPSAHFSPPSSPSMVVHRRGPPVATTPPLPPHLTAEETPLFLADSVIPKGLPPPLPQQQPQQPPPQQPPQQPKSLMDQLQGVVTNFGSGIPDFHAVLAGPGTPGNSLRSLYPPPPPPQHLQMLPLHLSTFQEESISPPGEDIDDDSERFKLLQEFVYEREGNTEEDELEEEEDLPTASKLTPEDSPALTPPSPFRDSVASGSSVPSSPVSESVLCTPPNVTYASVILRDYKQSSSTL
Chain of Metabotropic glutamate receptor 2 (P31421 whole entry): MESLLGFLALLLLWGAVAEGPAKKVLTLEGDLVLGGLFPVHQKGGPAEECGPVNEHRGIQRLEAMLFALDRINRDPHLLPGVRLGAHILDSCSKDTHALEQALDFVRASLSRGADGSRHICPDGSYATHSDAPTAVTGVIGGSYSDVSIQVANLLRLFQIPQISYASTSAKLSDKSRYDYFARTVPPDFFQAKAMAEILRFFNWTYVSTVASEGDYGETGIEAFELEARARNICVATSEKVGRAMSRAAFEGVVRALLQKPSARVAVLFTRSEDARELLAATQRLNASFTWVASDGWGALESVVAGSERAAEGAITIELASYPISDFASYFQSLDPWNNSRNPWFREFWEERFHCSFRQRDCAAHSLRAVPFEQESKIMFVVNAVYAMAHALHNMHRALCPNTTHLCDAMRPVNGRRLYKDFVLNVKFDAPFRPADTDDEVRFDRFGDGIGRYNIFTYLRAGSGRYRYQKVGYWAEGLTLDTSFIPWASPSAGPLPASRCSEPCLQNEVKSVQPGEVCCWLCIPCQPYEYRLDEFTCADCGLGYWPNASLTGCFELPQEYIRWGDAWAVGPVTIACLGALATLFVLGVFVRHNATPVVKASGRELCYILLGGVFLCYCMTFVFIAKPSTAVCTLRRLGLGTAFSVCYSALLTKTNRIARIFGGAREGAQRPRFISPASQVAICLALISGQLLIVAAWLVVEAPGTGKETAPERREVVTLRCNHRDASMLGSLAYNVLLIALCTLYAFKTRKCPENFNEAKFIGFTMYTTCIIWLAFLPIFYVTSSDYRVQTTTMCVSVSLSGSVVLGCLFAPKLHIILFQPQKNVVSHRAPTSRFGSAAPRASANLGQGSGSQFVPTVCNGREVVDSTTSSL
Chain of Glutamate receptor ionotropic, kainate 1 (P22756 whole entry): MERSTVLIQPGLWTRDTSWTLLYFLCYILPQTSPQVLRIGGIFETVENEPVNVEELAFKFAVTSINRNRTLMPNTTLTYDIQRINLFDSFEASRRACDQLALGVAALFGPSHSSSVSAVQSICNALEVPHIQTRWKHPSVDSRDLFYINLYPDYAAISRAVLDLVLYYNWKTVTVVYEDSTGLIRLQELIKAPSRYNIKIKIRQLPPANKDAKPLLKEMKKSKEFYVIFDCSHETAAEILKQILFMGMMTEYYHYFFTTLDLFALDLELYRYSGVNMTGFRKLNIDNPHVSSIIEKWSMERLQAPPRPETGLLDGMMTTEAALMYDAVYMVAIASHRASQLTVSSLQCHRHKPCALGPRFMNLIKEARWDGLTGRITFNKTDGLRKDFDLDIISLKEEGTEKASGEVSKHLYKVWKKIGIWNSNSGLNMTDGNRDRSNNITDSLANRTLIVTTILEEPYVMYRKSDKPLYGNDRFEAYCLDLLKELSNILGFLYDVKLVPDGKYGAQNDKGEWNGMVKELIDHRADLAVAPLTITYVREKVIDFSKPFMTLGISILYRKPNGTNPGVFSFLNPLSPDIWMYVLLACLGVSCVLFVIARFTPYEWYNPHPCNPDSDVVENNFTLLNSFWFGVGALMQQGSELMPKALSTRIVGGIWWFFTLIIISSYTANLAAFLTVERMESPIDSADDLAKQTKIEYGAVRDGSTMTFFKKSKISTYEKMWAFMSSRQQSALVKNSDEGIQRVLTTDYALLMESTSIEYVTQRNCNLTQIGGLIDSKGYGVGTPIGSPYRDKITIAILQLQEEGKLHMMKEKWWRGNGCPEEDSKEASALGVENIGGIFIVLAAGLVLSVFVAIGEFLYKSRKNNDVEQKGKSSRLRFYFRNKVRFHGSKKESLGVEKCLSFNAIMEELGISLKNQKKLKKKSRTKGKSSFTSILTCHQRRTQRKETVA
Chain of Metabotropic glutamate receptor 5 (P31424 whole entry): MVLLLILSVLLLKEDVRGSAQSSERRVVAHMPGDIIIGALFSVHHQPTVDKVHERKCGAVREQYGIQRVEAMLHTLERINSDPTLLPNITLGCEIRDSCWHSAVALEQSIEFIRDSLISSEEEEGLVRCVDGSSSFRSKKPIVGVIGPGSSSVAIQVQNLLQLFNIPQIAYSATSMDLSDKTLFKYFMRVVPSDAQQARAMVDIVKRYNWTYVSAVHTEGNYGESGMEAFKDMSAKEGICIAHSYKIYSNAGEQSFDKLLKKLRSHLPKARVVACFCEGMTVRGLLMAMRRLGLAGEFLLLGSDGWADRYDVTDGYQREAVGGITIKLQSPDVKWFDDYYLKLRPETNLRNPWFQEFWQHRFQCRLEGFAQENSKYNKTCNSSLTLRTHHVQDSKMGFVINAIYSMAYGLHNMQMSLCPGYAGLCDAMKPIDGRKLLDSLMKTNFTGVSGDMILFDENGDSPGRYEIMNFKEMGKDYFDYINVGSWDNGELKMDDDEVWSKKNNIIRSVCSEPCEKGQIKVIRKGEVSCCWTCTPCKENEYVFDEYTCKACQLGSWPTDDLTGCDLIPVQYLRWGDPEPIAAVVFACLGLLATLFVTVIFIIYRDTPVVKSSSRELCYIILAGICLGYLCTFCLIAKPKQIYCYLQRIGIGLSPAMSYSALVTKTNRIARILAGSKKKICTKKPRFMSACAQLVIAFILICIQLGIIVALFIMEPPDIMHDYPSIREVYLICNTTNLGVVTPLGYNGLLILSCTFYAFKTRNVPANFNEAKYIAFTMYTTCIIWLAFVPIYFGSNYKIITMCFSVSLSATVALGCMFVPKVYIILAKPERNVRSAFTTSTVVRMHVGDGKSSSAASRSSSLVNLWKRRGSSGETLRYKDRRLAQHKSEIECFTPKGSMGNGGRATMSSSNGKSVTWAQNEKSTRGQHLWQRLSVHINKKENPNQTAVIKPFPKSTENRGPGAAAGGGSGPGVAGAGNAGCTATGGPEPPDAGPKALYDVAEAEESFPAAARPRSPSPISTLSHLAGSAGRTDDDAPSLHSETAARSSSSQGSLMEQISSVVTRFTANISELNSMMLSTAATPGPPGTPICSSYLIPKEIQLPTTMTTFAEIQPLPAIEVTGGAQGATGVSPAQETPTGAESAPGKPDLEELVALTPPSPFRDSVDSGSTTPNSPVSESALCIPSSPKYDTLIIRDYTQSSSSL

Row | IC50 (Glutamate NMDA receptor) | Ki [1] | Ki [2] | Ki [3] | IC50 [4] | Ki [5] | IC50 [6] | IC50 (Rattus norvegicus [7]) | IC50 [8] | EC50 (Rattus norvegicus [9]) | SMILES
1 | 14 µM | 249 µM | > 1000 µM | 53 µM | – | > 1000 µM | > 100 µM | 715 µM | > 100 µM | – | N[C@@H](Cc1onc(O)c1-c1ccc2ccccc2c1)C(=O)O
2 | 20 µM | 71 µM | > 1000 µM | 65 µM | – | > 1000 µM | > 100 µM | ~1000 µM | > 100 µM | – | N[C@@H](Cc1onc(O)c1-c1ccc(O)cc1)C(=O)O
3 | 42 µM | 226 µM | > 1000 µM | – | – | > 1000 µM | > 100 µM | – | 62 µM | 990 µM | N[C@@H](Cc1onc(O)c1-c1cccc(O)c1)C(=O)O
4 | > 100 µM | 125 µM | > 1000 µM | 45 µM | – | > 1000 µM | > 100 µM | – | > 100 µM | > 1000 µM | N[C@@H](Cc1onc(O)c1-c1ccccc1O)C(=O)O
5 | > 100 µM | 160 µM | > 1000 µM | – | – | > 1000 µM | > 100 µM | – | > 100 µM | 590 µM | N[C@@H](Cc1onc(O)c1-c1ccccc1)C(=O)O

Further lines, the compound ahead of its results:

Row | SMILES | IC50 (Glutamate NMDA receptor) | Ki [1] | Ki [2] | Ki [3] | IC50 [4] | Ki [5] | IC50 [6] | IC50 (Rattus norvegicus [7]) | IC50 [8] | EC50 (Rattus norvegicus [9])
6 | N[C@@H](Cc1o[nH]c(=O)c1-c1cccc2ccccc12)C(=O)O | > 100 µM | 119 µM | > 1000 µM | 62 µM | > 100 µM | > 1000 µM | > 100 µM | ~1000 µM | – | –
7 | N[C@@H](Cc1o[nH]c(=O)c1-c1ccccn1)C(=O)O | > 100 µM | 396 µM | > 1000 µM | 224 µM | – | > 1000 µM | > 100 µM | – | 1.3 µM | 23 µM
8 | N[C@@H](Cc1o[nH]c(=O)c1CCc1ccccc1)C(=O)O | > 100 µM | 92 µM | > 1000 µM | 70 µM | – | > 1000 µM | > 100 µM | > 1000 µM | > 100 µM | –
9 | N[C@@H](Cc1cc(=O)[nH]o1)C(=O)O | > 100 µM | 250 µM | > 1000 µM | 490 µM | – | > 1000 µM | > 100 µM | – | – | –

From ChEMBL document CHEMBL1135727, “Selective antagonists at group I metabotropic glutamate receptors: synthesis and molecular pharmacology of 4-aryl-3-isoxazolol amino acids” (J Med Chem, 2002)
